Screening data from PubChem.
The list is not random: actives were taken first. Their share in the collection is about 3%.
aDG glyco up – alpha-DG glycosylation activation. AID 624168. 0.22% of 360,000 active. activation, % at 10 µM. Pro5-aDG cells, alpha-DG glycosylation AlphaScreen (IIH6); 0% Pro5, 100% B10-LARGE cell signal;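 active means activation of at least 8% versus controls, or a plate z-score of at least 8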;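 further: Pro5 are CHO cells carrying HIG-tagged alpha-DG that lacks glycosylation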
GRIN3A LBD mod – modulators (binders) of human NR3A ligand-binding domain. NR3A LBD differential scanning fluorimetry, Tm shift; 0% = protein alone, 100% = glycine-bound protein. Tm shift relative to glycine control, % at 25 µM. 2.5% of 340,000 active;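 active means melting temperature shift of at least 10% of the positive control shift, at one fixed dose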
GC-A act – GC-A (human) enzyme activation; HEK293 GC-A cells, cGMP TR-FRET, EC30 ANP; 0% at EC30 ANP, 100% saturating ANP; 0.14% of 370,000 active; activation, % at 10 µM; AID 1671463; in the data active means activation above about 40%
NPR2 activator – GC-B (human) receptor activation; HEK293-GC-B cells, CNP EC30, cGMP TR-FRET; 0% at EC30 CNP, 100% saturating CNP; 0.11% of 370,000 active; activation, % at 10 µM; AID 1920062; P20594;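 active means activation at 10 µM reaching about 35% in either raw or pattern-adjusted values, limit read from the data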
Lipid droplet – modulators of hepatic lipid droplet formation; AML12 mouse hepatocytes, oleate lipid droplets, BODIPY imaging; inhibition, % at 6.5 µM; 0.4% of 240,000 active; AID 1656;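 active means lipid droplet intensity inhibited by at least 50%, with more than 500 cells counted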
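Test system: AML12 mouse liver cells; schedule: overnight exposure; technique: high-content imaging of BODIPY-stained droplets and DAPI nuclei; read-out: % inhibition of corrected integrated BODIPY droplet signal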
GASC-1 inh – blocks human GASC-1 demethylase activity; GST-JMJD2C(1-420) H3K9me3 demethylation, DELFIA europium; Q9H3R0; inhibition, % at 2.35 µM; 0.069% of 330,000 active;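 active means more than half of a compound's replicate wells show inhibition beyond 50%, single wells judged on their own value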;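 further: signal counts dimethyl H3K9 product captured on neutravidin plate; 0% = median of DMSO wells and 100% = 0.3 times that DMSO median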
Active calls of the source: *.

How did O=C(NC1CCCCN(Cc2cccc(C(F)(F)F)c2)C1=O)c1ccc(F)c(F)c1 (stereo unspecified) do in these assays?
GC-A act: 6; NPR2 activator: -2

Results for CCOC(=O)c1ccc(NC(=O)Cn2nnc(-c3ccccc3)n2)cc1 ?
aDG glyco up: 1; GRIN3A LBD mod: 2; GC-A act: -4; NPR2 activator: -1; GASC-1 inh: 33

How did COC(=O)c1[nH]c2cc(OC)ccc2c1NC(=O)c1c(F)cccc1F do in these assays?
aDG glyco up: 0; GRIN3A LBD mod: 0; GC-A act: -4; NPR2 activator: -1; Lipid droplet: 30; GASC-1 inh: 6

Results for C[C@@H]1/C=C/CC(=O)N[C@H](c2ccc3ccccc3c2)[C@H](C)/C=C/CC(=O)N[C@@H]1c1ccc2ccccc2c1 ?
GC-A act: -2; NPR2 activator: -5

How did CSc1ccc(CN(C)C(=O)C(Cc2ccccc2)NC(=O)c2ccccc2)cc1 (stereo unspecified) do in these assays?
aDG glyco up: 0; GRIN3A LBD mod: 14*; GC-A act: 0; NPR2 activator: -3; Lipid droplet: -8; GASC-1 inh: 7

How did COC(=O)[C@H]1C[C@@]2(c3ccccc3)c3ccccc3N[C@H]2N1 do in these assays?
GC-A act: -4; NPR2 activator: 0

What do the screens show for `O=C(Nc1ccc(N2CCOCC2)c(F)c1)c1cccs1`?
aDG glyco up: 0; GRIN3A LBD mod: -9; GC-A act: 1; NPR2 activator: 1; Lipid droplet: 5; GASC-1 inh: 2

How did COc1ccc(C2OCCNC3C2C(=O)N(Cc2ccc(OC)cc2OC)C3Cc2ccccc2)cc1 (stereo unspecified) do in these assays?
GC-A act: -12; NPR2 activator: -19

Results for Cc1c(NC(=O)Nc2ccc(C(C)(C)C)cc2)c(=O)n(-c2ccccc2)n1C ?
aDG glyco up: 0; GRIN3A LBD mod: 1; GC-A act: 0; NPR2 activator: -1; Lipid droplet: 10; GASC-1 inh: -6

What do the screens show for `Cc1c(C(=O)Nc2ccc3c(c2)OCCO3)sc2nc(-c3ccccc3)cn12`?
aDG glyco up: 2; GRIN3A LBD mod: 27*; GC-A act: 7; NPR2 activator: -3; Lipid droplet: -1; GASC-1 inh: -2

What do the screens show for `O=C(Nc1ccc(F)cc1)Nc1ccccc1NS(=O)(=O)c1cccs1`?
aDG glyco up: 0; GRIN3A LBD mod: 30*; GC-A act: 4; NPR2 activator: -4; Lipid droplet: 7; GASC-1 inh: 4

Results for CC(C#N)(NC(=O)CN1CCN(S(=O)(=O)c2ccc(Br)cc2Cl)CC1)C1CC1 (stereo unspecified) ?
aDG glyco up: 0; GRIN3A LBD mod: 10*; GC-A act: -3; NPR2 activator: 2; GASC-1 inh: -1

Results for COc1ccc(NC(=O)c2cc(-c3cc(Cl)ccc3C)n[nH]2)cc1OC ?
aDG glyco up: 0; GC-A act: -1; NPR2 activator: 2

How did Cc1ccc(-c2[nH]nc(N)c2N=Nc2cccc(Cl)c2C)cc1 do in these assays?
aDG glyco up: 0; GRIN3A LBD mod: 28*; GC-A act: 0; NPR2 activator: -3

Results for Cc1c(C(=O)N/N=C/c2ccc(Cl)cc2)[nH]c2ccc(Cl)cc12 ?
aDG glyco up: 0; GRIN3A LBD mod: 26*; GC-A act: -1; NPR2 activator: -1; Lipid droplet: -163; GASC-1 inh: 4

What do the screens show for `Cc1cccc(C(=O)Nc2ccc(NC(=O)c3cccc(C)c3)cc2)c1`?
aDG glyco up: 2; GC-A act: 3; NPR2 activator: -1

Results for COc1ccc(Cl)cc1-c1cc(C(=O)NCc2ccc(F)cc2)[nH]n1 ?
aDG glyco up: 1; GC-A act: 43*; NPR2 activator: 21

How did O=C(NCc1ccc2c(c1)OCO2)c1cc(-c2cc(Cl)ccc2O)n[nH]1 do in these assays?
aDG glyco up: 0; GRIN3A LBD mod: 11*; GC-A act: 16; NPR2 activator: 5; Lipid droplet: 12; GASC-1 inh: 0

How did COc1ccc(N=C2SC(CC(=O)Nc3cccc(Cl)c3)C(=O)N2Cc2ccco2)cc1 (stereo unspecified) do in these assays?
aDG glyco up: 0; GRIN3A LBD mod: 12*; GC-A act: -4; NPR2 activator: -5; Lipid droplet: -2; GASC-1 inh: -5

How did Cc1ccc(S(=O)(=O)N2CCOCC2)cc1NC(=O)CSc1nc2ccccc2c(=O)n1Cc1ccccc1 do in these assays?
aDG glyco up: 1; GRIN3A LBD mod: 14*; GC-A act: 0; NPR2 activator: 3; Lipid droplet: 1; GASC-1 inh: -10

Results for CC(Nc1cccc2ccccc12)C(=O)N/N=C/c1ccc([N+](=O)[O-])cc1 (stereo unspecified) ?
aDG glyco up: 0; GRIN3A LBD mod: 22*; GC-A act: -3; NPR2 activator: 2; Lipid droplet: -12; GASC-1 inh: -5

How did Cc1nc2cc(NC(=O)Nc3cccc4ccccc34)ccc2n1C do in these assays?
aDG glyco up: 0; GRIN3A LBD mod: -1; GC-A act: 0; NPR2 activator: 1; Lipid droplet: 35; GASC-1 inh: -1

Results for Cc1ccc(N=c2oc3cc(O)ccc3cc2C(N)=O)cc1 ?
aDG glyco up: -1; GRIN3A LBD mod: -5; GC-A act: 17; NPR2 activator: 8; GASC-1 inh: 13

Results for CCCCc1c(-c2ccccc2OC)ncn1C(C)c1ccc(Cl)cc1 (stereo unspecified) ?
GC-A act: -21; NPR2 activator: -26

Results for Cc1ccccc1OCC(=O)OCC(=O)c1ccc(OCc2ccccc2)cc1 ?
aDG glyco up: 0; GRIN3A LBD mod: 25*; GC-A act: 4; NPR2 activator: 3; Lipid droplet: 35

How did O=c1c([N+](=O)[O-])c(Cl)c2ccccc2n1Cc1ccccc1 do in these assays?
GC-A act: -12; NPR2 activator: 3

How did CC(C)(O)C#Cc1ccc(CNC[C@H]2O[C@@H](n3cnc4c(N)ncnc43)[C@H](O)[C@@H]2O)s1 do in these assays?
aDG glyco up: 0; GRIN3A LBD mod: 13*; GC-A act: 5; NPR2 activator: 4

What do the screens show for `Cc1ccccc1OCCCN1CCC(C(O)(c2ccccc2)c2ccccc2)CC1`?
GC-A act: -9; NPR2 activator: -13

Results for Oc1cccc(C2c3[nH]c4ccccc4c3CCN2Cc2ccoc2)c1 (stereo unspecified) ?
aDG glyco up: 0; GRIN3A LBD mod: -1; GC-A act: -2; NPR2 activator: -2; Lipid droplet: -1; GASC-1 inh: -13
